Experimental data published in paper PMC4470787 (Clinical cancer research : an official journal of the …, 2015).
Entries after “also recorded” stand apart in the source; their conditions may differ.

Columns and labels:
[1] = system: relapsed/refractory acute lymphoblastic leukemia; assay: Phase I/II study: response and survival with everolimus plus HyperCVAD; type: in vivo, human
[2] = system: pS6RP, p4EBP1 (Thr37/46), pAkt (Ser473); type: in vivo, human; conditions: 5 of 8 tested samples; 24 h after first dose; both 5 mg and 10 mg dose levels
[3] = system: mTOR-sensitive, inflammation-associated and miR-21 target gene sets; type: in vivo, human
In short: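 Peripheral blood was sampled from 5 patients before (C1D0) and 24 h after (C1D1) the first oral everolimus dose. RNA was TRIzol-extracted, isopropanol-precipitated and 70% ethanol-washed, accepted at integrity number >7, and amplified/biotinylated via oligo(dT) reverse transcription and T7 transcription with biotin-UTP. It was hybridised to HumanHT-12 v4 bead chips and analysed by gene set enrichment analysis.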

[4] = system: mTOR targets (S6RP pS235-S236, S6RP pS240-S244, 4EBP1) and Akt; assay: Reverse phase protein array; type: in vivo, human
In short: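 Peripheral blood proteins from 10 patients (3 on 5 mg/day, 7 on 10 mg/day everolimus) were lysed as for western blots, taken before (C1D0) and 24 h after (C1D1) the first dose. The reverse phase protein array probed mTOR pS2448, p70S6K pT389, S6RP pS235-S236 and pS240-S244, 4EBP1 pS65 and pT37-T46, and Akt pS473 and pT308. Phospho/total ratios were compared between days 0 and 1.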

[5] = Everolimus whole blood pharmacokinetics; type: in vivo, human
In short: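 Patients with relapsed/refractory ALL took oral everolimus (5 or 10 mg/day, continuous from Cycle 1 Day 0) with HyperCVAD. Whole blood was collected in EDTA tubes 1, 2, 5, 8 and 24 h post-dose on Days 1 and 15 of Cycles 1 and 2 and held at 4°C. Drug levels were measured by validated HPLC-MS/MS with sirolimus internal standard. Cmax, Tmax, t1/2, Ke, CL, AUC0-∞ and V came from non-compartmental analysis.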

[6] = system: patients with relapsed or refractory hematologic malignancies; conditions: phase I study at UT/MDACC; cited from earlier work
[7] = system: patients with relapsed/refractory acute lymphoblastic leukemia
[8] = 1 of 24 patients, everolimus with HyperCVAD
[9] = all 24 patients, everolimus with HyperCVAD
[10] = patients in first salvage, everolimus with HyperCVAD
[11] = patients in second salvage and beyond, everolimus with HyperCVAD

## CO[C@H]1C[C@@H]2CC[C@@H](C)[C@@](O)(O2)C(=O)C(=O)N2CCCC[C@H]2C(=O)O[C@H]([C@H](C)C[C@@H]2CC[C@@H](OCCO)[C@H](OC)C2)CC(=O)[C@H](C)/C=C(\C)[C@@H](O)[C@@H](OC)C(=O)[C@H](C)C[C@H](C)/C=C/C=C/C=C/1C [everolimus]
[1]; [8]
  CR without platelet recovery (CRp): 4%
  CR without recovery of counts (CRi): 4%
[1]; 2 of 24 patients, everolimus with HyperCVAD
  partial response (PR): 8%
[1]; 5 of 10 heavily pretreated T-ALL patients, everolimus with HyperCVAD
  response in T-ALL patients: 50%
[1]; 5 of 13 patients (all CR), everolimus with HyperCVAD
  response in B-ALL patients: 39%
[1]; 6 of 24 patients, everolimus with HyperCVAD
  complete remission (CR): 25%
[1]; 7 of 11 patients, everolimus with HyperCVAD
  response (CR/CRp) in first salvage: 64%
[1]; 10 patients, everolimus with HyperCVAD
  responses beyond second salvage: no responses
[1]; B-ALL patients, everolimus with HyperCVAD
  median OS: 23 weeks
[1]; T-ALL patients, everolimus with HyperCVAD
  median OS: 23 weeks
[1]; [9]
  overall response rate (CR+CRp+CRi): 33%
  response noted (including PR): 41%
[1]; among patients who achieved CR/CRp/CRi
  no detectable MRD at response (multiparametric flow cytometry): 5 of the 8
[1]; everolimus with HyperCVAD
  CRi in second salvage: 1 of 3
[1]; [10]
  median EFS: 22 weeks
  median OS: 29 weeks
[1]; [11]
  median EFS: 7 weeks
  median OS: 15 weeks
[1]; responders with abnormal cytogenetics at diagnosis
  complete cytogenetic response: 3 patients
[2]
  samples with reduced phosphorylation of S6RP (western blot): 62%
[3]; 5 patients, C1D0 vs C1D1
  expression of mTOR-sensitive genes induced by overexpression of Akt (GSEA): significantly reduced
  inflammation-associated genes (TNF, EGF, IL-6 induced) (GSEA): similarly reduced
  target genes of miR-21 (GSEA): increased
[3]; P=0.016
  patient samples with increased PTEN expression (microarray): 4 of the 5
[4]; 10 patients, 1-sided paired t-test P=0.007
  phosphorylation of S6RP pS235-S236 (RPPA): inhibited phosphorylation
[4]; 10 patients, 1-sided paired t-test P=0.01
  phosphorylation of S6RP pS240-S244 (RPPA): inhibited phosphorylation
[4]; 24 h after first dose
  phosphorylation of 4EBP1, Akt, or other proteins: No significant decreases; also recorded: No statistically significant differences
[4]; everolimus 5 mg/day, RPPA and western blot
  phosphorylation of S6RP at pS235-S236 and pS240-S244 sites: sufficiently blocked
[4]; including Akt targets cyclin D1, FOXO3A, PRAS40 and Mcl-1
  degree of inhibition of proteins or phosphorylated forms, 5 mg/day vs 10 mg/day: did not differ
[4]; of 10 patients with serial analysis
  patients with elevation of PTEN levels by RPPA: Five
[5]; 10-mg/day dose
  AUC and Cmax at steady state (C1D15 and C2D0) versus literature: higher than in previous published studies
[5]; in vivo
  trough levels of everolimus, association: not associated with response or toxicity
[5]; whole blood
  AUC and Cmax between everolimus 5 mg/day and 10 mg/day: dose-proportional
[6]
  tolerability of single-agent everolimus: well tolerated at a dose of 10 mg daily
[7]; human, in vivo
  Cardiac: Pericardial effusion, G1/2: 0 N (%)
  Cardiac: Pericardial effusion, G3/4: 2 (8) N (%)
  Cardiac: Tachycardia, G1/2: 3 (13) N (%)
  Cardiac: Tachycardia, G3/4: 1 (4) N (%)
  Constitutional: Fatigue, G1/2: 13 (54) N (%)
  Constitutional: Fatigue, G3/4: 0 N (%)
  Constitutional: Headache, G1/2: 6 (25) N (%)
  Constitutional: Headache, G3/4: 4 (17) N (%)
  Gastrointestinal: Diarrhea, G1/2: 8 (33) N (%)
  Gastrointestinal: Diarrhea, G3/4: 2 (8) N (%)
  Gastrointestinal: Nausea, G1/2: 9 (38) N (%)
  Gastrointestinal: Nausea, G3/4: 0 N (%)
  Infection (one or more), G1/2: 0 N (%)
  Infection (one or more), G3/4: 23 (96) N (%)
  Metabolic: ALT/AST, G1/2: 14 (58) N (%)
  Metabolic: ALT/AST, G3/4: 7 (29) N (%)
  Metabolic: Bilirubin, G1/2: 14 (58) N (%)
  Metabolic: Bilirubin, G3/4: 2 (8) N (%)
  Metabolic: Hyperglycemia, G1/2: 7 (29) N (%)
  Metabolic: Hyperglycemia, G3/4: 12 (50) N (%)
  Mucositis/stomatitis, G1/2: 10 (42) N (%)
  Mucositis/stomatitis, G3/4: 3 (13) N (%)
  Pulmonary: Dyspnea, G1/2: 1 (4) N (%)
  Pulmonary: Dyspnea, G3/4: 1 (4) N (%)
  Pulmonary: Pleural effusions, G1/2: 1 (10) N (%)
  Pulmonary: Pleural effusions, G3/4: 2 (8) N (%)
  Renal: Renal insufficiency, G1/2: 0 N (%)
  Renal: Renal insufficiency, G3/4: 4 (17) N (%)
  Renal: Urinary retention, G1/2: 1 (4) N (%)
  Renal: Urinary retention, G3/4: 0 N (%)
  incidence of grade 3/4 hyperglycemia: 50%
  myelosuppression and neutropenia: occurred in all 24 patients
[7]; in combination with HyperCVAD, 3+3 design
  maximum tolerated dose (MTD) of everolimus: 5 mg/day
[7]; in vivo
  DLT at dose level 0: no documented first or second cycle DLT
  pneumonitis: No documented cases
